Laboratory results from PMC4948641 (ChemMedChem, 2015).
Where “and” joins values, the source holds several entries; their conditions need not be identical. Equal entries are not always repeated.

Key:
[1] = test system: mitochondrial permeability transition pore (PTP); assay: Ca2+-induced mitochondrial swelling assay; assay type: biochemical; settings: read-out: mitochondrial swelling EC50; isolated mouse liver mitochondria; 50 μM Ca2+
Procedure, shortened: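 Mitochondria isolated from mouse liver take up 50 μM Ca2+ to trigger pore-dependent swelling. Swelling is followed across a range of test compound concentrations. Data are the average ± SEM of ≥ 4 experiments.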

IMM potential = assay: Rhodamine 123 uptake counterscreen; assay type: biochemical; settings: read-out: Rh123 uptake EC50, isolated mouse liver mitochondria
Procedure, shortened: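 Isolated mouse liver mitochondria took up rhodamine 123 as a read-out of inner-membrane potential. The test compound was applied in a concentration series, and interference with Rh123 uptake was recorded. Values are the average ± SEM of ≥4 experiments.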

[2] = test system: mitochondrial permeability transition pore (PTP); assay: Ca2+ retention capacity; assay type: biochemical; settings: isolated mouse liver mitochondria
Procedure, shortened: (§1)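 Isolated mouse liver mitochondria from wild-type or CyPD-knockout mice were used. Ca2+ retention capacity was taken as the amount of Ca2+ needed to open the pore. Mitochondria were treated across a concentration range of test compound or solvent, and results were expressed as the compound-to-solvent CRC ratio. Values are the average ± SEM of ≥4 experiments.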

[3] = test system: mitochondrial permeability transition pore (PTP); assay: CRC assay in CyPD-null mouse liver mitochondria; assay type: biochemical
Procedure, shortened: as §1

[4] = test system: mitochondrial permeability transition pore (PTP); assay: CRC of permeabilized HeLa cells; assay type: cell-based, human
Procedure, shortened: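 Ca2+ retention capacity was measured in permeabilized HeLa cells, 0.8 million cells per condition. The test compound was applied across a concentration range. Results are expressed as the compound-to-solvent CRC ratio, average ± SEM of ≥4 experiments.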

[5] = aqueous solubility in 1xPBS; assay type: physicochemical
[6] = chemical stability with 5x DTT; assay type: physicochemical
aqueous stability = assay type: physicochemical
[7] = plasma protein binding, human; assay type: in vitro ADME
[8] = plasma protein binding, mouse; assay type: in vitro ADME
plasma stability, human = assay type: in vitro ADME
plasma stability, mouse = assay type: in vitro ADME
PAMPA permeability = assay type: in vitro ADME; settings: Pe
BBB PAMPA permeability = assay type: in vitro ADME; settings: pH 7.4
[9] = hepatic microsome stability, human; assay type: in vitro ADME; settings: liver microsomes, hepatic microsome stability (% remaining after 1 h)
[10] = hepatic microsome stability, mouse; assay type: in vitro ADME; settings: liver microsomes, hepatic microsome stability (% remaining after 1 h)
[11] = toxicity towards Fa2N-4 immortalized human hepatocytes; assay type: cell-based; settings: human, Fa2N-4 immortalized hepatocytes
[12] = test system: Fa2N-4 immortalized human hepatocytes; assay: as above; assay type: cell-based
[13] = test system: isolated mouse liver mitochondria; assay: mitochondrial respiration in isolated mouse liver mitochondria; assay type: biochemical
Procedure, shortened: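 Isolated mouse liver mitochondria were treated with the test compound or solvent, and respiration was measured. Results are expressed as respiratory control ratio, reflecting the capacity to generate ATP. Values are the average ± SEM of ≥4 experiments.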

HeLa cells [14] = assay: oxygen-consumption rate of intact HeLa cells; assay type: cell-based, human; settings: ≤ 10 μM
HeLa cells [15] = assay: HeLa cell proliferation after 24-hour treatment; assay type: cell-based, human; settings: ≤ 10 μM
Procedure, shortened: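 HeLa cells were treated with the test compound at the indicated concentrations for 24 hours, and proliferation was then assessed. Values are the average ± SEM of ≥4 experiments.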

## O=C(Nc1ccc(CN2CCCCC2)cc1)c1cc(Cl)cc(OCc2ccccc2)c1 [Compound 4, 3-(benzyloxy)-5-chloro-N-(4-(piperidin-1-ylmethyl)phenyl)benzamide]
[1]
  EC50: 0.28 ± 0.024 µM
IMM potential
  EC50: 24.5 ± 1.12 µM
[2]; 12.5 μM, compound-to-solvent CRC ratio
  CRC/CRC0 at 12.5 μM: 19.5 ± 1.7
[2]
  maximum CRC ratio relative to CsA-treated mitochondria: about 4 times
[3]
  increase in CRC in CyPD-null mouse liver mitochondria: 7 fold
[4]
  effect on CRC of permeabilized HeLa cells: concentration-dependent increase
[5]; pH 5, aqueous buffer
  solubility: 22.8 µg/mL and 52.5 µM
[5]; pH 6.2, aqueous buffer
  solubility: 22.6 µg/mL and 52.1 µM
[5]; pH 7.4, aqueous buffer
  solubility: 0.64 µg/mL and 1.5 µM
[6]
  chemical stability with 5× DTT, % parent remaining after 8 h: 91%
Aqueous stability
  aqueous stability (1:1 PBS/acetonitrile), % parent remaining after 48 h: 93.4%
[7]
  fraction unbound at 1 μM: 0.008
  fraction unbound at 10 μM: 0.008
[8]
  fraction unbound at 1 μM: 0.007
  fraction unbound at 10 μM: 0.017
Plasma stability, human
  remaining at 3 h: 39%
Plasma stability, mouse
  remaining at 3 h: 35%
PAMPA permeability; Donor pH 5.0, Acceptor pH 7.4
  Papp: 1300 ×10⁻⁶ cm/s
PAMPA permeability; Donor pH 6.2, Acceptor pH 7.4
  Papp: 1340 ×10⁻⁶ cm/s
BBB PAMPA permeability
  Papp: 113 ×10⁻⁶ cm/s
[9]; +NADPH
  remaining at 1 h: 61%
[9]; -NADPH
  remaining at 1 h: 67%
[10]; +NADPH
  remaining at 1 h: 30%
[10]; -NADPH
  remaining at 1 h: 74%
[11]
  CC50: 32 µM
[12]
  selectivity, Fa2N-4 LC50 compared to mitochondrial swelling EC50: 114 fold
[13]; 5 μM
  effect on ATP synthesis: no effect
[13]; ≤ 10 μM, isolated mouse liver mitochondria
  respiratory control ratios, FCCP-stimulated and oligomycin-sensitive respiration: No significant differences
HeLa cells [14]
  FCCP-stimulated and oligomycin-sensitive respiration (OCR): No significant differences
HeLa cells [15]
  effect on HeLa cell proliferation: no effect
